Data from ChEMBL document CHEMBL1139591, “Synthesis and antibacterial activity of dihydro-1,2-oxazine and 2-pyrazoline oxazolidinones: novel analogs of linezolid” (2005).
≈ marks a conversion by molar mass, not a printed value.

Columns and labels:
Format in all cases: functional
Enterococcus faecium = experiment: Minimum inhibitory concentration against Enterococcus faecium A24885
Procedure, shortened: (§1)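 Broth microdilution per NCCLS guidance in Mueller-Hinton medium; final inoculum about 5×10^5 cfu/mL; plates incubated 18 h at 35 °C in ambient air. MIC taken as the lowest drug concentration preventing visible growth, in µg/mL.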

Enterococcus faecalis = experiment: Minimum inhibitory concentration against Enterococcus faecalis A20688; procedure, shortened: as §1
Staphylococcus aureus [1] = experiment: Minimum inhibitory concentration against Staphylococcus aureus A15090
Procedure, shortened: (§2)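 Broth microdilution per NCCLS guidance in Mueller-Hinton medium. Final inoculum about 5×10^5 cfu/mL. Plates incubated at 35 °C for 18 h in ambient air. MIC taken as the lowest drug concentration that prevented visible growth.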

Streptococcus pneumoniae = experiment: Minimum inhibitory concentration against Streptococcus pneumoniae A9585
Procedure, shortened: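 Broth microdilution following NCCLS recommendations, using Todd Hewitt broth for streptococci; final inoculum approx. 5×10^5 cfu/mL; incubation 35 °C for 18 h in 5% CO₂. MIC read as the lowest drug concentration preventing growth, µg/mL.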

Staphylococcus aureus [2] = experiment: Minimum inhibitory concentration against heterogeneously methicillin-resistant Staphylococcus aureus A27218; procedure, shortened: as §2
Staphylococcus aureus [3] = experiment: Minimum inhibitory concentration against homogeneously methicillin-resistant Staphylococcus aureus A27223; procedure, shortened: as §2
Staphylococcus aureus [4] = experiment: Minimum inhibitory concentration against homogeneously methicillin-resistant Staphylococcus aureus A27223 in the presence of 50% calf serum
Procedure, shortened: (§3)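 Broth microdilution per NCCLS guidance in Mueller-Hinton medium supplemented with 50% calf serum. Final inoculum about 5×10^5 cfu/mL. Incubated at 35 °C for 18 h in ambient air. MIC read as the lowest drug concentration that prevented visible growth.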

Staphylococcus aureus [5] = experiment: Minimum inhibitory concentration against heterogeneously methicillin-resistant Staphylococcus aureus A27218 in the presence of 50% calf serum; procedure, shortened: as §3
Staphylococcus aureus [6] = experiment: Minimum inhibitory concentration against Staphylococcus aureus A15090 in the presence of 50% calf serum; procedure, shortened: as §3

Compound	MIC (Enterococcus faecium)	MIC (Enterococcus faecalis)	MIC (Staphylococcus aureus [1])	MIC (Streptococcus pneumoniae)	MIC (Staphylococcus aureus [2])	MIC (Staphylococcus aureus [3])	MIC (Staphylococcus aureus [4])	MIC (Staphylococcus aureus [5])	MIC (Staphylococcus aureus [6])
CC(=O)NC[C@H]1CN(c2ccc(N3CCCCN3C(C)=O)c(F)c2)C(=O)O1	32 µg/mL (≈ 84.6 µM)	32 µg/mL (≈ 84.6 µM)	32 µg/mL (≈ 84.6 µM)	4 µg/mL (≈ 10.6 µM)	32 µg/mL (≈ 84.6 µM)	16 µg/mL (≈ 42.3 µM)			
CC(=O)NC[C@H]1CN(c2ccc(N3CC(C)=C(C)CO3)cc2)C(=O)O1	8 µg/mL (≈ 23.2 µM)	16 µg/mL (≈ 46.3 µM)	4 µg/mL (≈ 11.6 µM)	8 µg/mL (≈ 23.2 µM)	8 µg/mL (≈ 23.2 µM)	4 µg/mL (≈ 11.6 µM)			
CC(=O)NC[C@H]1CN(c2ccc(NO)cc2)C(=O)O1	4 µg/mL (≈ 15.1 µM)	8 µg/mL (≈ 30.2 µM)	0.5 µg/mL (≈ 1.88 µM)	4 µg/mL (≈ 15.1 µM)	4 µg/mL (≈ 15.1 µM)	2 µg/mL (≈ 7.54 µM)			
CC(=O)NC[C@H]1CN(c2ccc([N+](=O)[O-])c(F)c2)C(=O)O1	> 128 µg/mL	> 128 µg/mL	> 128 µg/mL	64 µg/mL (≈ 215 µM)	128 µg/mL (≈ 431 µM)	128 µg/mL (≈ 431 µM)			
CC(=O)NC[C@H]1CN(c2ccc(N3CCC=N3)c(F)c2)C(=O)O1	4 µg/mL (≈ 12.5 µM)	2 µg/mL (≈ 6.24 µM)	1 µg/mL (≈ 3.12 µM)	1 µg/mL (≈ 3.12 µM)	1 µg/mL (≈ 3.12 µM)	1 µg/mL (≈ 3.12 µM)	1 µg/mL	1 µg/mL	1 µg/mL
CC(=O)NC[C@H]1CN(c2ccc(N)cc2)C(=O)O1	128 µg/mL (≈ 513 µM)	128 µg/mL (≈ 513 µM)	16 µg/mL (≈ 64.2 µM)	16 µg/mL (≈ 64.2 µM)	128 µg/mL (≈ 513 µM)	64 µg/mL (≈ 257 µM)			
CC(=O)NC[C@H]1CN(c2ccc(N3OC4C=CC3CC4)cc2)C(=O)O1 (stereo not given in full)	16 µg/mL (≈ 46.6 µM)	32 µg/mL (≈ 93.2 µM)	16 µg/mL (≈ 46.6 µM)	16 µg/mL (≈ 46.6 µM)	8 µg/mL (≈ 23.3 µM)	4 µg/mL (≈ 11.6 µM)			
CC(=O)NC[C@H]1CN(c2ccc(N3CC=CCO3)cc2)C(=O)O1	2 µg/mL (≈ 6.3 µM)	4 µg/mL (≈ 12.6 µM)	1 µg/mL (≈ 3.15 µM)	2 µg/mL (≈ 6.3 µM)	2 µg/mL (≈ 6.3 µM)	1 µg/mL (≈ 3.15 µM)	1 µg/mL	2 µg/mL	1 µg/mL
CC(=O)NC[C@H]1CN(c2ccc(N=O)cc2)C(=O)O1	2 µg/mL (≈ 7.6 µM)	4 µg/mL (≈ 15.2 µM)	2 µg/mL (≈ 7.6 µM)	1 µg/mL (≈ 3.8 µM)	2 µg/mL (≈ 7.6 µM)	1 µg/mL (≈ 3.8 µM)			
CC(=O)NC[C@H]1CN(c2ccc(N3CCCN3C(C)=O)c(F)c2)C(=O)O1	32 µg/mL (≈ 87.8 µM)	32 µg/mL (≈ 87.8 µM)	32 µg/mL (≈ 87.8 µM)	0.5 µg/mL (≈ 1.37 µM)	32 µg/mL (≈ 87.8 µM)	16 µg/mL (≈ 43.9 µM)			
CC(=O)NC[C@H]1CN(c2ccc([N+](=O)[O-])cc2)C(=O)O1	4 µg/mL (≈ 14.3 µM)	4 µg/mL (≈ 14.3 µM)	0.5 µg/mL (≈ 1.79 µM)	2 µg/mL (≈ 7.16 µM)	2 µg/mL (≈ 7.16 µM)	1 µg/mL (≈ 3.58 µM)			
CC(=O)NC[C@H]1CN(c2ccc(N3CCN(C(=O)CO)CC3)c(F)c2)C(=O)O1 [EPEREZOLID]	2 µg/mL (≈ 5.07 µM)	2 µg/mL (≈ 5.07 µM)	1 µg/mL (≈ 2.54 µM)	0.5 µg/mL (≈ 1.27 µM)	1 µg/mL (≈ 2.54 µM)	1 µg/mL (≈ 2.54 µM)			
CC(=O)NC[C@H]1CN(c2ccc(N3CCOCC3)c(F)c2)C(=O)O1 [LINEZOLID]	2 µg/mL (≈ 5.93 µM)		1 µg/mL (≈ 2.96 µM)						
